Screen size: about 24,000 compounds; fewer than 10 were called active. Cut-off read from the data, not from the text of the source: active = caspase activation above about 5.9%; inconclusive = no clear call, values can overlap the other calls; inactive = below about 2.2%. Only a sample is shown.
Experiment: A1 inhibitors via caspase activation, primary screen, cell-based, luminescence, HTS, two replicates (AID 2465)
Details: MEF A1-2A-BIM cells, caspase-Glo luminescence, 3 h; stronger effect = higher value; percent of clofoctol response, DMSO zero; concentration not given here
Outline: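 System: mouse embryonic fibroblasts co-expressing A1 and BIM (A1-2A-BIM), primed for A1 dependence; amount: 2500 cells/well; doses: 50 nL pinned compound; schedule: cells settled overnight, compound exposure 3 h at 37 °C, 5% CO2; detection: Caspase-Glo 3/7 luminescence, 1 h at room temperature; read-out: Caspase-3/7 activation, seen as rise in luminescence signal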

Caspase activation, inactive:
Cc1ccc(S(=O)(=O)Nc2ccc3c(c2)C(=O)N([C@@H](C)CO)C[C@H](C)[C@@H](CN(C)C(=O)Cc2ccccc2)OCCCC[C@H](C)O3)cc1 -0.949%
C[C@@H]1CN([C@H](C)CO)C(=O)c2cccc(NC(=O)Nc3ccccc3)c2O[C@H]1CN(C)S(C)(=O)=O -0.29%
Cc1ccccc1CN(C)C[C@H]1OCc2cn(nn2)CCCC(=O)N([C@@H](C)CO)C[C@H]1C -0.00464%
C[C@H](CO)N1C[C@H](C)[C@@H](CN(C)S(=O)(=O)c2cccs2)OCCCC[C@H](C)Oc2ccc(NS(=O)(=O)c3ccccc3)cc2C1=O 0.384%
C[C@@H]1CCCCO[C@H](CN(C)Cc2ccccc2)[C@H](C)CN([C@@H](C)CO)C(=O)c2cc(NC(=O)Nc3cccc4ccccc34)ccc2O1 -0.203%
O=C(CCCCCC(=O)Nc1ccccc1O)N/N=C/c1ccc(Br)o1 0.454%
C[C@H](CO)N1C[C@H](C)[C@H](CN(C)Cc2ccc(C(=O)O)cc2)OCc2cn(nn2)CCCC1=O 0.235%
C[C@@H]1CN([C@@H](C)CO)C(=O)c2cc(NC(=O)Nc3ccccc3)ccc2O[C@@H]1CN(C)Cc1ccccc1 -0.201%
CC(C)NC(=O)N(C)C[C@H]1OCCCC[C@H](C)Oc2ccc(NS(=O)(=O)c3cccs3)cc2C(=O)N([C@H](C)CO)C[C@@H]1C 1.03%
COc1ccc(NC(=O)N(C)C[C@@H]2Oc3ccc(NS(=O)(=O)c4ccc(OC)cc4)cc3CC(=O)N([C@H](C)CO)C[C@H]2C)cc1 0.4%
COc1ccc(S(=O)(=O)Nc2cccc3c2O[C@@H](CN(C)C(=O)Nc2cccc4ccccc24)[C@H](C)CN([C@@H](C)CO)C3=O)cc1 -1.43%
C[C@H](O)[C@H](O)[C@@H](O)[C@@H](O)/C=N/NC(=O)CCCCCC(=O)Nc1ccccc1O 0.323%
C[C@@H]1CN([C@@H](C)CO)C(=O)c2cc(NC(=O)Cc3ccccc3)ccc2O[C@@H](C)CCCCO[C@H]1CN(C)C(=O)Cc1ccccc1 1.05%
Cc1noc(C)c1S(=O)(=O)N(C)C[C@@H]1OCCCC[C@H](C)Oc2ccc(NC(=O)Nc3ccc4c(c3)OCO4)cc2C(=O)N([C@H](C)CO)C[C@@H]1C -0.0337%
O=C(CCCCCCC(=O)Nc1ccccc1O)N/N=C/c1ccc(Oc2ccccc2)cc1 0.474%
O=C(NO)c1ccc(C(=O)N/N=C/c2ccc(Br)cc2)cc1 -0.637%
CC(C)NC(=O)Nc1ccc2c(c1)C(=O)N([C@@H](C)CO)C[C@H](C)[C@H](CN(C)C(=O)NC1CCCCC1)OCCCC[C@@H](C)O2 0.925%
C[C@@H]1CN([C@H](C)CO)C(=O)c2cc(NC(=O)c3ccncc3)ccc2O[C@@H](C)CCCCO[C@@H]1CN(C)CC1CC1 -1.05%
C[C@H]1CCCCO[C@H](CN(C)CC2CC2)[C@@H](C)CN([C@@H](C)CO)C(=O)c2cc(NC(=O)CCC(F)(F)F)ccc2O1 -0.204%
C[C@@H]1CCCCO[C@@H](CN(C)S(=O)(=O)c2cccs2)[C@@H](C)CN([C@@H](C)CO)C(=O)c2cc(NS(=O)(=O)c3ccc(F)cc3)ccc2O1 0.628%
C[C@@H]1CCCCO[C@H](CN(C)Cc2ccc(C(F)(F)F)cc2)[C@@H](C)CN([C@@H](C)CO)C(=O)c2cc(NC(=O)c3ccncc3)ccc2O1 -0.085%
C[C@@H]1CCCCO[C@@H](CN(C)S(=O)(=O)c2ccc(F)cc2)[C@@H](C)CN([C@@H](C)CO)C(=O)c2cc(NC(=O)Nc3ccc4c(c3)OCO4)ccc2O1 -0.312%
C[C@H]1CN([C@@H](C)CO)C(=O)Cc2cc(NC(=O)Cn3cnnn3)ccc2O[C@H]1CN(C)CC1CC1 -0.754%
Cc1ccc(S(=O)(=O)N(C)C[C@H]2OCCCC[C@H](C)Oc3ccc(N(C)C)cc3C(=O)N([C@H](C)CO)C[C@@H]2C)cc1 0.228%
C[C@@H]1CN([C@H](C)CO)C(=O)c2cc(NS(=O)(=O)c3ccccc3)ccc2O[C@H]1CN(C)S(=O)(=O)c1cccs1 -0.323%
COc1ccc(S(=O)(=O)Nc2ccc3c(c2)C(=O)N([C@H](C)CO)C[C@@H](C)[C@@H](CN(C)CC2CCCCC2)O3)cc1 -0.24%
CC(C)NC(=O)N(C)C[C@@H]1Oc2ccc(NC(=O)Cn3cnnn3)cc2CC(=O)N([C@H](C)CO)C[C@H]1C 1.87%
COc1cc(OC)c(/C=N/NC(=O)CCCCCCC(=O)Nc2ccccc2O)c(OC)c1 -0.41%
C[C@@H]1CCCCO[C@@H](CN(C)Cc2ccncc2)[C@@H](C)CN([C@H](C)CO)C(=O)c2cc(NS(=O)(=O)c3cccs3)ccc2O1 -0.367%
C[C@@H]1CN([C@H](C)CO)C(=O)Cc2cc(NC(=O)Nc3ccc4c(c3)OCO4)ccc2O[C@H]1CN(C)Cc1ccc(C(F)(F)F)cc1 1.47%
COc1ccc(S(=O)(=O)N(C)C[C@@H]2OCCCC[C@H](C)Oc3ccc(NC(=O)Nc4ccccc4)cc3C(=O)N([C@@H](C)CO)C[C@H]2C)cc1 0.213%
C[C@@H]1CN([C@@H](C)CO)C(=O)CCCn2nncc2CO[C@H]1CN(C)C(=O)CCCN(C)C -0.0755%
COc1ccc(NC(=O)Nc2ccc3c(c2)C(=O)N([C@@H](C)CO)C[C@@H](C)[C@@H](CN(C)S(=O)(=O)c2ccc(C)cc2)OCCCC[C@H](C)O3)cc1 -0.213%
COc1ccc(S(=O)(=O)Nc2ccc3c(c2)CC(=O)N([C@@H](C)CO)C[C@H](C)[C@@H](CN(C)Cc2ccc(C(=O)O)cc2)O3)cc1 1%
C[C@H](CO)N1C[C@H](C)[C@@H](CN(C)Cc2ccc(-c3ccccc3)cc2)Oc2ccc(NC(=O)CCCN(C)C)cc2CC1=O 0.389%
C[C@@H]1CCCCO[C@@H](CN(C)C(=O)C2CCCCC2)[C@H](C)CN([C@H](C)CO)C(=O)c2cc(NC(=O)CCC(F)(F)F)ccc2O1 -0.546%
COc1ccc(S(=O)(=O)N(C)C[C@@H]2Oc3ccc(NC(=O)C4CC4)cc3CC(=O)N([C@@H](C)CO)C[C@H]2C)cc1 -0.0568%
C[C@@H]1CN([C@H](C)CO)C(=O)c2cc(NC(=O)NC3CCCCC3)ccc2O[C@@H](C)CCCCO[C@H]1CN(C)C(=O)Nc1ccccc1 -0.462%
C[C@H](CO)N1C[C@H](C)[C@@H](CN(C)Cc2ccc(C(=O)O)cc2)OCCCC[C@H](C)Oc2ccc(NC(=O)c3ccccc3)cc2C1=O -0.0294%
Cc1noc(C)c1NC(=O)Nc1ccc2c(c1)CC(=O)N([C@@H](C)CO)C[C@@H](C)[C@H](CN(C)C(=O)NC1CCCCC1)O2 -0.291%
Cc1ccc(S(=O)(=O)Nc2ccc3c(c2)C(=O)N([C@@H](C)CO)C[C@@H](C)[C@@H](CN(C)Cc2ccc(C(F)(F)F)cc2)OCCCC[C@@H](C)O3)cc1 0.898%
CNC[C@H]1OCCCC[C@H](C)Oc2ccc(NS(=O)(=O)c3ccc(Cl)cc3)cc2C(=O)N([C@@H](C)CO)C[C@@H]1C -0.41%
COc1ccc(NC(=O)N(C)C[C@@H]2Oc3ccc(NC(=O)CCN4CCOCC4)cc3C(=O)N([C@@H](C)CO)C[C@H]2C)cc1 0.238%
C[C@@H]1CCCCO[C@H](CN(C)Cc2ccccc2)[C@H](C)CN([C@H](C)CO)C(=O)c2cc(NS(=O)(=O)c3ccc(Cl)cc3)ccc2O1 -0.0813%
C[C@H](CO)N1C[C@H](C)[C@H](CN(C)S(=O)(=O)c2ccccc2)Oc2c(NC(=O)CCCCCC(=O)Nc3ccccc3N)cccc2C1=O -0.28%
C[C@H](CO)N1C[C@H](C)[C@H](CN(C)S(C)(=O)=O)Oc2ccc(NC(=O)c3ccncc3)cc2CC1=O -0.8%
C[C@H]1CN([C@@H](C)CO)C(=O)CCCn2cc(nn2)CO[C@H]1CN(C)C(=O)Nc1cccc(C(F)(F)F)c1 -0.271%
COc1ccc(NC(=O)Nc2ccc3c(c2)C(=O)N([C@@H](C)CO)C[C@H](C)[C@@H](CN(C)C(=O)Nc2cccc4ccccc24)OCCCC[C@@H](C)O3)cc1 0.279%
C[C@H](CO)N1C[C@H](C)[C@@H](CN(C)S(=O)(=O)c2ccccc2)Oc2ccc(NC(=O)Nc3ccc(F)cc3)cc2CC1=O -0.112%
C[C@@H]1CN([C@H](C)CO)C(=O)c2cc(NC(=O)C3CCCCC3)ccc2O[C@H]1CN(C)C(=O)Nc1ccccc1 -0.382%
C[C@H]1CN([C@@H](C)CO)C(=O)CCCn2cc(nn2)CO[C@@H]1CN(C)C(=O)Nc1ccccc1 0.231%
COc1ccc(NC(=O)N(C)C[C@@H]2Oc3ccc(NS(=O)(=O)c4ccc(Cl)cc4)cc3C(=O)N([C@H](C)CO)C[C@@H]2C)cc1 0.258%
C[C@@H]1CN([C@@H](C)CO)C(=O)CCCn2cc(nn2)CO[C@@H]1CN(C)Cc1ccccc1C(=O)O 0.264%
O=C(CCCCC(=O)N/N=C/c1ccc[nH]1)NO -0.0327%
COc1ccc(NC(=O)N(C)C[C@H]2OCCCC[C@@H](C)Oc3ccc(NS(=O)(=O)c4ccc(F)cc4)cc3C(=O)N([C@@H](C)CO)C[C@@H]2C)cc1 -0.991%

Source: PubChem BioAssay AID2465 (Broad Institute, 2010)
